# Results from ChEMBL document CHEMBL3585257, “Structure-Activity Relationship Studies of 3-epi-Deoxynegamycin Derivatives as Potent Readthrough Drug Candidates” (ACS Med Chem Lett, 2015).
# Legend:
# [1] = system: COS-7; experiment: (§1) Mutation read through activity in african green monkey COS7 cells transfected with dual-reporter plasmid encoding beta-galactosidase and luciferase genes connected with TGA-containing mouse mdx gene exon 23 nucleotide sequence as premature termination codon assessed as ratio of luciferase activity to beta-galactosidase activity at 200 uM incubated for 48 hrs at 37 degC relative to basal level; assay type: functional, Chlorocebus aethiops
# In short: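 COS-7 cells transfected with a dual-reporter plasmid: constitutive β-galactosidase upstream of a TGA premature stop codon, luciferase downstream. Compounds tested at 200 μM. Lysate luciferase/β-galactosidase activity ratio expressed relative to untreated (D-MEM) basal level = 1; some series normalized to a reference compound instead. Triplicate, mean ± SD.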
# [2] = Mutation read through activity in human cell-free protein synthesis system containing beta-galactosidase and luciferase genes connected with TGA-containing mouse mdx gene exon 23 nucleotide sequence as premature termination codon assessed as ratio of luciferase activity to beta-galactosidase activity at 20 uM incubated at 37 degC for 3 hrs relative to basal level
# In short: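 Cell-free translation of the β-galactosidase–TGA–luciferase dual reporter with compound at 20 μM. Readthrough given as luciferase/β-galactosidase ratio relative to no-compound control (= 1). n = 3, mean ± SD.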
# [3] = Drug metabolism in presence of porcine liver esterase assessed as (S)-2-[2-(3,5-Diaminopentanoyl)-1-methylhydrazinyl]acetic acid.2TFA formation in 100 mM pH 7.4 phosphate buffer at 37 degC; conditions: pig, isolated protein, TDE = time-dependent effect
# [4] = Stability in absence of porcine liver esterase assessed as compound remaining in 100 mM pH 7.4 phosphate buffer at 37 degC after 6 hrs; assay type: physicochemical; conditions: phosphate buffer without porcine liver esterase, read-out: Stability
# In short: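 Ester incubated without esterase in 100 mM phosphate buffer, pH 7.4, at 37 °C for 6 h. Percent compound remaining measured by RP-HPLC.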
# [5] = Drug metabolism in presence of porcine liver esterase assessed as (S)-2-[2-(3,5-Diaminopentanoyl)-1-methylhydrazinyl]acetic acid.2TFA formation in 100 mM pH 7.4 phosphate buffer at 37 degC incubated for 1 to 4 hrs; assay type: physicochemical; conditions: pig, isolated protein
# [6] = system: COS-7; experiment: as §1, with “20” for “200”; assay type: functional, Chlorocebus aethiops
# [7] = system: COS-7; experiment: as §1, with “activity at 25 to 200 uM” for “activity at 200 uM”; assay type: functional, cell-based; conditions: Chlorocebus aethiops
# [8] = system: Escherichia coli; experiment: Toxicity against Escherichia coli NBRC3972; assay type: functional
# [9] = system: Staphylococcus aureus; experiment: Toxicity against Staphylococcus aureus NBRC13276; assay type: functional
SMILES,Ratio [1],also measured
CN(CC(=O)O)NC(=O)C[C@@H](N)CCCCN,2.05,–
CN(CC(=O)OCc1cccc(Cl)c1)NC(=O)C[C@@H](N)CCN,4.9,Ratio [2]: 1.23; Drug metabolism [3]: tde; remaining at 6 h [4]: 94%; Drug metabolism [5]: metabolite_detected; Ratio [6]: 3.58
COc1cccc(COC(=O)CN(C)NC(=O)C[C@@H](N)CCN)c1,3.71,–
CN(CC(=O)O)NC(=O)C[C@H](N)C[C@@H](O)CN [NEGAMYCIN],1.81,–
CN(CC(=O)O)NC(=O)C[C@@H](N)CCN,4.28,Activity [7]: Dose-dependent effect; MIC [8]: ≥ 1020 µg/mL; Ratio [2]: 2.72; MIC [9]: 1020 µg/mL; Ratio [6]: 3.1
CCNC(=O)CN(C)NC(=O)C[C@@H](N)CCN,1.42,–
CCOC(=O)CN(C)NC(=O)C[C@@H](N)CCN,2.08,–
CN(CC(=O)OCc1ccccc1[N+](=O)[O-])NC(=O)C[C@@H](N)CCN,4.51,–
COc1ccccc1COC(=O)CN(C)NC(=O)C[C@@H](N)CCN,3.1,–
CN(CC(=O)O)NC(=O)[C@@H](N)CN,1.3,–
CN(CC(=O)O)NC(=O)[C@@H](N)CCCN,0.99,–
CN(CC(=O)OCc1ccccc1Br)NC(=O)C[C@@H](N)CCN,3.83,–
CN(CC(=O)OCc1cccc([N+](=O)[O-])c1)NC(=O)C[C@@H](N)CCN,3.21,–
CN(CC(=O)OCc1ccc(Br)cc1)NC(=O)C[C@@H](N)CCN,2.98,–
CN(CC(=O)O)NC(=O)[C@@H](N)CCN,1.07,–
CN(CC(=O)OCc1ccccc1Cl)NC(=O)C[C@@H](N)CCN,3.34,–
COc1ccc(COC(=O)CN(C)NC(=O)C[C@@H](N)CCN)cc1,3.25,–
CN[C@@H]1[C@@H](O)[C@@H](O[C@@H]2[C@@H](O)[C@H](O[C@H]3O[C@H]([C@@H](C)O)[C@@H](O)[C@H](O)[C@H]3N)[C@@H](N)C[C@H]2N)OC[C@]1(C)O [GENETICIN],6.65,–
CN(CC(=O)OCc1cccc(Br)c1)NC(=O)C[C@@H](N)CCN,3.75,–
CN(CC(=O)OCc1ccc(Cl)cc1)NC(=O)C[C@@H](N)CCN,4.21,–
CN(CC(=O)OCc1ccc([N+](=O)[O-])cc1)NC(=O)C[C@@H](N)CCN,3.05,–
CN(CC(=O)NCc1ccccc1)NC(=O)C[C@@H](N)CCN,0.8,–
"CN(CC(=O)O)NC(=O)CC(N)CN (single isomer, unassigned)",1.49,–
CN(CC(=O)O)NC(=O)[C@@H](N)CCCCN,1.01,–
CN(CC(=O)O)NC(=O)C[C@@H](N)CCCN,2.94,–
CN(CC(=O)OCc1ccccc1)NC(=O)C[C@@H](N)CCN,4.04,–
